Results reported in ChEMBL document CHEMBL3045328, “Substituted N-phenylpyrazine-2-carboxamides, their synthesis and evaluation as herbicides and abiotic elicitors” (Molecules, 2007).

How the values were obtained:
[1] = Lipophilicity, log P of the compound; assay type: physicochemical; settings: octanol/water
[2] = tested on: Chlorella vulgaris; assay: Antialgal activity in green algae Chlorella vulgaris assessed as reduction of chlorophyll content; assay type: functional, organism-based
Outline: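 Algal suspensions (initial Chl 0.01 mg·L-1) grown 7 days, 16 h light/8 h dark, PAR 80 μmol/m2∙s, pH 7.2, with compound at 0.83–100 μmol·L-1 (DMSO ≤0.25%, same in controls). Chl extracted into methanol, read spectrophotometrically. IC50 = concentration halving chlorophyll versus control, or % of control ± S.D.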

[3] = tested on: Spinacia oleracea; assay: Inhibition of photosynthetic electron transport in Spinacia oleracea (spinach) chloroplasts assessed as decrease in oxygen evolution measured after irradiated with 250 W halogen lamp by herbicidal assay in presence of electron acceptor 2,6-dichlorophenol-indophenol; assay type: functional; settings: L., light or radiation study
Outline: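 Spinach chloroplasts in phosphate buffer (0.02 mol·L-1, pH 7.2) with sucrose 0.4 mol·L-1, MgCl2 0.005 mol·L-1, NaCl 0.015 mol·L-1; chlorophyll 30 mg/L. DCPIP photoreduction followed under ~100 W/m2 halogen light through 4 cm water filter, 22 °C. Compounds in DMSO (up to 4%). IC50 = molar concentration giving 50% drop in oxygen evolution versus untreated control.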

[4] = Chlorella vulgaris, read-out: IC50

Structure (SMILES) | logP [1] | IC50 [2] | IC50 [3] | IC50 [2, 4]
Cc1ccc(NC(=O)c2cncc(Cl)n2)cc1I | 3.33 | ND(Insoluble) | 51 µM | –
Cc1cc(NC(=O)c2cnc(C(C)(C)C)cn2)ccc1Cl | 3.76 | – | 190 µM | 44 µM
CC(C)(C)c1ncc(C(=O)Nc2ccccc2F)nc1Cl | 3.78 | – | 69 µM | 89 µM
CC(C)(C)c1ncc(C(=O)Nc2ccc(C(F)(F)F)cc2)nc1Cl | 4.54 | ND(Insoluble) | 184 µM | –
Cc1cc(NC(=O)c2cncc(Cl)n2)ccc1Cl | 2.53 | – | 595 µM | 80 µM
CN(C)C(=O)Nc1ccc(Cl)c(Cl)c1 [DCMU] | 2.76 | – | – | –
